The full list was thinned out, with hits kept by preference.
CHOP inh – inhibitors of CHOP induction in ER stress response. CHO-K1 CHOP-promoter luciferase, tunicamycin-induced, 15-18 h. inhibition, % at 10 µM. actives 3.8% (n = 220,000);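 active = compounds that reduced the stress-induced luciferase reporter signal by more than about 70% of percent inhibition, limit read from the data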
Dynein cargo inh – blocks dynein driven cargo transport along microtubules; 3617.4 mouse cells, GR-EGFP nuclear translocation imaging; test concentration mostly 20 µM; stimulated with dexamethasone, 1 µM; active compounds read low; z-score, hits read low; actives 0.47% (n = 220,000); AID 1381;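 active = plate z-score of nuclear minus cytoplasmic receptor signal below a set negative limit, without overly bright fluorescence or cell loss, cut at about -3.5 in these data, passing the limit was not always enough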;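 also: z-score of nuclear minus cytoplasmic ring GR-EGFP intensity difference per well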
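medium = tetracycline-free induction medium containing charcoal-stripped FBS | also added = 1.0 µM final dexamethasone stimulus | schedule = 48 h induction, 1 h compound, 30 min dex at 37 °C | technique = fixed, Hoechst-stained cells imaged at 10x for EGFP | measure = GR-EGFP nuclear translocation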
T cruzi inh – blocks replication of Trypanosoma cruzi | actives 1.4% (n = 300,000) | inhibition, % (concentration not given with the values) | T. cruzi beta-gal in NIH3T3, luminescence, 90 h | AID 1885;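 active = mean inhibition across valid replicates above about 55%, limit read from the data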;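 also: signal also drops with host cell toxicity which is not excluded here; higher percent means less beta-gal luminescence so fewer parasites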
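Assay system: NIH/3T3 fibroblasts plus reporter T. cruzi. Amount: NIH/3T3 cells, 5,000 per well. Buffer or medium: DMEM, 2% fetal bovine serum. Doses: compound pinned at 50 nL/well, DMSO. Schedule: ≥90 h infection period, 3 h prior cell attachment. Signal: luminescent β-galactosidase signal after 60 min lysis. Read-out: parasite load inhibition, %.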
XBP1 UPR activ – adaptive UPR (XBP1) activation | CHO-XBP1 luciferase reporter, IRE1-XBP1 UPR activation, luminescence; percent of tunicamycin response, DMSO as zero | activation, % at 20 µM | actives 0.33% (n = 330,000);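 active = versus positive control, 20 µM dose yields 30% or more activation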
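Material: CHO cell line with stable XBP1 luciferase reporter; buffer or medium: F12 medium containing 10% fetal bovine serum; compound: single point, 20 µM final compound, 1% DMSO; incubation: 6 h treatment, 37 °C; measured by: glow luminescence from Steady-Glo reagent; evaluation: activation, % of tunicamycin; control set: tunicamycin high, DMSO low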
Lmaj promast – reduces viability of Leishmania major promastigotes | resazurin fluorescence viability | inhibition, % at 10 µM | actives 9% (n = 200,000); in the data active = inhibition above about 50%;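 also: promastigotes grown with compound for 44 hours at 28 °C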
UPR CHOP act – activators of apoptotic arm of unfolded protein response (CHOP); CHO-CHOP luciferase reporter, UPR activation, luminescence; percent of tunicamycin response over DMSO baseline; activation, % at 10 µM; actives 0.34% (n = 330,000); AID 449763;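 active = at 10 µM dose, activation of 40% or more, normalized to positive control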
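Test system: CHO CHOP reporter cells. Input: 500 CHO-CHOP cells per well. Medium: F12 with 10% FBS. Technique: luciferase luminescence. Measure: percent activation relative to tunicamycin control. Dosing: 10 µM compound, 0.5% DMSO. Timing: 16-18 h cell attachment, then 6 h compound exposure, 37 °C.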
Numbers stand for hits; – = inactive; · = no result shown.

SMILES | CHOP inh | Dynein cargo inh | T cruzi inh | XBP1 UPR activ | Lmaj promast | UPR CHOP act
O=C(N/N=C/c1cc(Br)ccc1O)c1ccccc1Cl | – | – | – | – | 98.2 | –
C=CCn1ccc(O)c(Cc2ccc(Cl)cc2)c1=O | · | · | – | – | · | –
COc1ccc(CCNC(=O)CSc2nc3scc(-c4ccccc4)c3c(=O)[nH]2)cc1 | · | · | · | – | · | –
CC(CC(=O)N1CCc2ccccc21)S(=O)(=O)c1ccc2c(c1)NC(=O)CO2 (configuration not stated) | · | · | – | – | · | –
Brc1cccc(-c2nnc(-c3ccccc3)o2)c1 | 75 | – | · | – | – | –
CSc1ncccc1C(=O)OCC(=O)NC(C)CCc1ccccc1 (configuration not stated) | · | · | · | – | · | –
Cc1ccc(S(=O)(=O)N2CCC(C(=O)NC3CC(C)(C)NC(C)(C)C3)CC2)cc1C | · | · | – | – | · | –
CCC1CCCCN1CC(O)COCc1cccc(OC)c1 (configuration not stated) | · | · | – | – | · | –
CCc1ccc(C(C(=O)NC2CCCC2)N(C(=O)/C=C/C(=O)Nc2cc(C)on2)c2ccccc2C)cc1 (configuration not stated) | – | – | – | – | 99 | –
COCCn1nnnc1C(C(C)C)N(Cc1cccnc1)Cc1ccccc1Cl (configuration not stated) | – | – | – | – | 65.6 | –
CCOC(=O)c1c(NC(=O)C2=C(C)NC(=S)NC2c2ccc(F)cc2F)sc(C)c1C (configuration not stated) | – | – | – | – | – | –
CN(C)CCCNc1oc(-c2ccccc2Cl)nc1S(=O)(=O)c1ccc(F)cc1 | · | · | 62 | – | · | –
COC(=O)c1ccc(OC(=O)CN2C(=O)c3ccccc3C2=O)cc1 | · | · | – | – | · | –
Cc1ccc(C(=O)OCC(=O)NCc2ccco2)cc1C | · | · | · | – | · | –
COc1ccc(CCNC(=O)CSc2nnc(-c3ccc(F)cc3)c3ccccc23)cc1OC | – | – | – | – | 65 | –
COc1ccc(C(C)=O)cc1CSc1ccc(S(=O)(=O)N2CCOCC2)cn1 | · | · | · | – | · | –
NC(=O)CC(NC(=O)Cc1cccc2ccccc12)c1ccc(N2CCN(c3ccc(F)cc3)CC2)c([N+](=O)[O-])c1 (configuration not stated) | 94 | – | – | – | · | –
COc1ccc(C(=O)N/N=C/c2cccc3cccnc23)cc1 | – | – | – | – | 97 | –
Cc1cccc(NC(=O)C2C3CCC4C(CCC32)C4(Cl)Cl)c1 (configuration not stated) | 76 | – | – | – | – | –
COc1ccc(/C=C2/SC(=O)N(CCNC(=O)C3CCCN3C(=O)c3cccs3)C2=O)cc1 (configuration not stated) | – | – | – | – | 76 | –
CCOC(=O)c1cc2c(ccn2C)n1CC(=O)N1CCN(c2ccccc2)CC1 | – | – | – | – | – | –
O=C(CN1CCN(c2cccc(C(F)(F)F)c2)CC1)N(C1CCCC1)C1CCS(=O)(=O)C1 (configuration not stated) | · | · | · | – | · | –
Clc1ccc(CNCCCSc2ncccn2)cc1Cl | · | · | 56 | – | · | –
CC(=O)Nc1ccc(NC(=O)c2ccc(CN3CCc4ccccc4C3)cc2)cc1 | · | · | – | – | · | –
CC(C)(C)OC(=O)N[C@H](/C=C/c1ccccc1)C(=O)OC(C)(C)C | · | · | · | – | · | –
Cc1ccc(CNc2nc(N)c([N+](=O)[O-])c(NCc3ccccc3)n2)cc1 | – | – | – | – | 70 | –
CC(=O)c1ccc(Nc2cc(C)nc3ccc(C)cc23)cc1 | – | – | – | – | 84 | –
N#Cc1c(N2CCN(C(=O)c3ccccc3Cl)CC2)nc(-c2ccccc2)c2c1CCCC2 | – | – | 57 | – | – | –
CCn1ccnc1CNCc1ccc(OCC(O)CN(C)Cc2ccccc2)cc1 (configuration not stated) | – | – | – | – | – | –

High-throughput results from PubChem BioAssay.
